From paper PMC8458982 (The Journal of Biological Chemistry, 2021)

Tests used:
mTRPC6 mutant ^mT487L = experiment: whole-cell patch-clamp, mTRPC6 mutant T487L; format: cell-based, mouse; conditions: ^mT487L (S1 pocket)
How it was run: (§1)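 Transiently transfected HEK293 cells expressing mouse or human TRPC6 WT, or sequence-verified mouse point mutants, recorded 24–48 h post-transfection. Conventional whole-cell clamp at −60 mV and 23 °C, gap-free; test compound applied by Y-tube. Pipette: CsCl/HEPES/BAPTA, 400 nM free Ca2+, pH 7.2. Bath: NaCl-based, 2 mM CaCl2, pH 7.4. EC50 from Hill fit of concentration–current data. Mutant screen used current ratios (10/5 μM or 3/1 μM). At least 3 transfection batches.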

human TRPC6 (hTRPC6-WT) = human TRPC6 (hTRPC6-WT) (Homo sapiens, UniProt Q9Y210); experiment: whole-cell patch-clamp, hTRPC6-WT expressed in HEK293 cells; format: cell-based
How it was run: as §1

mTRPC6 mutant ^mF640W = mTRPC6 mutant ^mF640W (Mus musculus, UniProt Q61143, F640W); experiment: whole-cell patch-clamp, mTRPC6 mutant F640W; format: cell-based
How it was run: as §1

mTRPC6 mutant ^mK697R = mTRPC6 mutant ^mK697R (Mus musculus, UniProt Q61143, K697R); experiment: whole-cell patch-clamp, mTRPC6 mutant K697R; format: cell-based
How it was run: as §1

mTRPC6 mutant ^mW679F = mTRPC6 mutant ^mW679F (Mus musculus, UniProt Q61143, W679F); experiment: whole-cell patch-clamp, mTRPC6 mutant W679F; format: cell-based; conditions: saturated agonist
How it was run: as §1

mTRPC6 mutant ^mS685T = mTRPC6 mutant ^mS685T (Mus musculus, UniProt Q61143, S685T); experiment: whole-cell patch-clamp, mTRPC6 mutant S685T; format: cell-based; conditions: ^mS685T (S3 pocket)
How it was run: as §1

mTRPC6 mutant ^mK675R = mTRPC6 mutant ^mK675R (Mus musculus, UniProt Q61143, K675R); experiment: whole-cell patch-clamp, mTRPC6 mutant K675R; format: cell-based
How it was run: as §1

mTRPC6 mutant ^mF490W = experiment: whole-cell patch-clamp, mTRPC6 mutant F490W; format: cell-based, mouse; conditions: ^mF490W (S1 pocket)
How it was run: as §1

mTRPC6 mutant ^mL684V = mTRPC6 mutant ^mL684V (Mus musculus, UniProt Q61143, L684V); experiment: whole-cell patch-clamp, mTRPC6 mutant L684V; format: cell-based; conditions: ^mL684V (S3 pocket)
How it was run: as §1

mTRPC6 mutant ^mV687L = experiment: whole-cell patch-clamp, mTRPC6 mutant V687L; format: cell-based, mouse; conditions: ^mV687L (S3 pocket)
How it was run: as §1

hTRPC6 mutant ^hY705W = hTRPC6 mutant ^hY705W (Homo sapiens, UniProt Q9Y210, Y705W); experiment: whole-cell patch-clamp, hTRPC6 mutant Y705W; format: cell-based
Chain of hTRPC6 mutant ^hY705W (Q9Y210 whole entry Y705W): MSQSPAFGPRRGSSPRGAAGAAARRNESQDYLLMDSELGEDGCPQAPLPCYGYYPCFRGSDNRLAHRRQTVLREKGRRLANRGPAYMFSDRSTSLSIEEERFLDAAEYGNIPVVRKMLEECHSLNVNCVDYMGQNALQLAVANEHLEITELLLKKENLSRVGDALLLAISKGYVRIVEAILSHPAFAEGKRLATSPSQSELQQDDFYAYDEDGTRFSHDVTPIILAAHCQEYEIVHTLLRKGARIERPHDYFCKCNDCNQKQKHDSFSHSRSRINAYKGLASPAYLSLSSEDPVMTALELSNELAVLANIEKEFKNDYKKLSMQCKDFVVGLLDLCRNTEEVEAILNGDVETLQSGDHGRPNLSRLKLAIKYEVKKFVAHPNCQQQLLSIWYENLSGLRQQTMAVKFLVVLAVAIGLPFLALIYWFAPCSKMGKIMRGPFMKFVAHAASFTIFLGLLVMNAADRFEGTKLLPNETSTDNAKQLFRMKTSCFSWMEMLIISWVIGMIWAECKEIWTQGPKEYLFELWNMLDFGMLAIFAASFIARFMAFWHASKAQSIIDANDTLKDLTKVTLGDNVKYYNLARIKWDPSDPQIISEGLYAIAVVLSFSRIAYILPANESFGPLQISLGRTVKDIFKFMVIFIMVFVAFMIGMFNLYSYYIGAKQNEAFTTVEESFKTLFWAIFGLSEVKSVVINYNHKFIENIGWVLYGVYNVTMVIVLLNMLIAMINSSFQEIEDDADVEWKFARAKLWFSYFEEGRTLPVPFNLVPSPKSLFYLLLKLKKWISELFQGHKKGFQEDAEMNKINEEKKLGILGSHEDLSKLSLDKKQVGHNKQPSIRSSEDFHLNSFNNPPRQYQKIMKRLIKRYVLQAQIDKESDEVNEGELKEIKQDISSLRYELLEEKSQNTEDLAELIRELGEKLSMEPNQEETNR

Chain of mTRPC6 mutant ^mK697R (Q61143 whole entry K697R): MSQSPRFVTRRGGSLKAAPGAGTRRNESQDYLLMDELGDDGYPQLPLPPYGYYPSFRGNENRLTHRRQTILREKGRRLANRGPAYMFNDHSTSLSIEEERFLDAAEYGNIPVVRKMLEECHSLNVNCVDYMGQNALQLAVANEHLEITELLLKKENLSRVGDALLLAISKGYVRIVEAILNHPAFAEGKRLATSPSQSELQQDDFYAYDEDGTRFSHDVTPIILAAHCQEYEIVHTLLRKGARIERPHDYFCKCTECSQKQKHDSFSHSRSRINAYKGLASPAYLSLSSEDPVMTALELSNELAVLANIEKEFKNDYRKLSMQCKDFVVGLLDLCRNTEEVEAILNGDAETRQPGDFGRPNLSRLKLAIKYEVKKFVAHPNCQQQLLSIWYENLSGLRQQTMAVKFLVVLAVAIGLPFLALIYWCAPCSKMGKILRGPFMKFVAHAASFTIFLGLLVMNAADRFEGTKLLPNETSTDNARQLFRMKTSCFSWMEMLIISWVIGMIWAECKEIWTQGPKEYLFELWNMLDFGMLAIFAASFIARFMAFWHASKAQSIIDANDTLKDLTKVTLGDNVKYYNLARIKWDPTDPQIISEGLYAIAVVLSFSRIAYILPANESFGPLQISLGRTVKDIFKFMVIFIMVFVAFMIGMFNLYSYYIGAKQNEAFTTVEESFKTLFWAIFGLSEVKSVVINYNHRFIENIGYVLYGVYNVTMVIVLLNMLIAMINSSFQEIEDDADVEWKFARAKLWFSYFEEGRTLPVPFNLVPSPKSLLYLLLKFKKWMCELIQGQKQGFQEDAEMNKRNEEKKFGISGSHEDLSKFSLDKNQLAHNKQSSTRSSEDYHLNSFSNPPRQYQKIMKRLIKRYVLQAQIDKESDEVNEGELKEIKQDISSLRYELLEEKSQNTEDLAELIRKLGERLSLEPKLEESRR
Chain of mTRPC6 mutant ^mK675R (Q61143 whole entry K675R): as the sequence (Q61143 whole entry K697R) above, with K675R, R697K counted along it
Chain of mTRPC6 mutant ^mF640W (Q61143 whole entry F640W): as the sequence (Q61143 whole entry K697R) above, with F640W, R697K counted along it
Chain of mTRPC6 mutant ^mL684V (Q61143 whole entry L684V): as the sequence (Q61143 whole entry K697R) above, with L684V, R697K counted along it
Chain of mTRPC6 mutant ^mS685T (Q61143 whole entry S685T): as the sequence (Q61143 whole entry K697R) above, with S685T, R697K counted along it
Chain of human TRPC6 (hTRPC6-WT) (Q9Y210 whole entry): as the sequence (Q9Y210 whole entry Y705W) above, with W705Y counted along it
Chain of mTRPC6 mutant ^mW679F (Q61143 whole entry W679F): as the sequence (Q61143 whole entry K697R) above, with W679F, R697K counted along it

CCOC(=O)N1CCC(c2cc(O)n3nc(C)c(-c4ccc(F)cc4)c3n2)CC1 [M085, Ethyl 4-(3-(4-fluorophenyl)-7-hydroxy-2-methylpyrazolo[1,5-a]pyrimidin-5-yl)piperidine-1-carboxylate]
ratio of M085 activation current I10 μM/I5 μM (mTRPC6 mutant ^mT487L): 1.26 ± 0.22 | EC50 (human TRPC6 (hTRPC6-WT)): 2.94 ± 0.7 µM | EC50 (mTRPC6 mutant ^mF640W): 0.84 ± 0.27 µM | EC50 (mTRPC6 mutant ^mK697R): 14.1 ± 1.95 µM | Imax (maximal current density) (mTRPC6 mutant ^mK697R; ^mK697R, 100 μM agonist): 25.58 ± 1.86 pA/pF | agonist-induced current (channel function) (mTRPC6 mutant ^mW679F): complete loss of function | agonistic effect (mTRPC6 mutant ^mS685T): loss of agonistic effect | EC50 (mTRPC6 mutant ^mK675R): 6.9 ± 2.36 µM | Imax (maximal current density) (mTRPC6 mutant ^mK675R; ^mK675R, 100 μM agonist): 8.26 ± 0.62 pA/pF | ratio of M085 activation current I10 μM/I5 μM (mTRPC6 mutant ^mF490W): 1.91 ± 0.12 | agonistic effect (mTRPC6 mutant ^mL684V): loss of agonistic effect | ratio of M085 activation current I10 μM/I5 μM (mTRPC6 mutant ^mV687L): 1.13 ± 0.26 | EC50 (hTRPC6 mutant ^hY705W): 35.3 ± 6.15 µM
